Tests used:
3T3-L1 cells [1] = assay: Cellular uptake and intracellular localization by confocal microscopy; assay type: cell-based; conditions: 6-FAM-tagged ASO, 24 h; for cellular uptake, control group: non-differentiated control (Con) cells
Outline: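 Control or normoxic-differentiated 3T3-L1 cells were detached at day 4 after induction and re-seeded on chambered coverglass at 70% confluency. After about 20 h, cells were given 6-FAM (3′)-labelled ASO conjugate, or equivalent ASO or ionic complex, for 24 h without serum deprivation. After a PBS wash, live cells were imaged by laser-scanning confocal microscopy (water immersion ×60, 37 °C, 5% CO2).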

3T3-L1 cells [2] = assay: Cell cytotoxicity; assay type: cell-based; conditions: MTT, 24 h
Outline: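 3T3-L1 cells were differentiated under hypoxia (100 μM CoCl2 in differentiation medium, refreshed every 2 days) and treated for 24 h at 37 °C with the test compound, at 1.5 μg/μl ASO equivalent. MTT (5 mg/ml in complete DMEM) was then added for 5 h. Formazan was dissolved in DMSO and absorbance read. Viability (%) = OD(sample)/OD(control) × 100.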

Row | Substance | cellular uptake, control group (3T3-L1 cells [1]) | cell viability under hypoxia compared to that of control (3T3-L1 cells [2]; differentiation under hypoxia, 1.5 μg/μl ASO) | concentration showing significant cell toxicity (3T3-L1 cells [2]; non-differentiated control 3T3-L1 cells, AS-L containing 0-10 μg/μl of ASO) [µg/µL] | cellular uptake, differentiation group under normoxia (3T3-L1 cells [1]; differentiation under normoxia (D))
1 | MMO: PS modified mismatch-HIF1α-oligonucleotide, 5’-GTGATCCCCTGCTCTTGCCGT-3’ (GTGATCCCCTGCTCTTGCCGT; all phosphorothioate, sugars by position and methylation of C not given here) [reference compound] | unable to internalize into cells | – | – | –
2 | ASO: PS modified antisense-HIF1α-oligonucleotide, 5’-ACAACGCGGGCACCGATTCGCCATG-3’ (antisense ACAACGCGGGCACCGATTCGCCATG; all phosphorothioate, sugars by position and methylation of C not given here) | unable to internalize into cells | statistically indistinguishable | ≥ 2 | unable to internalize into cells
